Assay results pooled from the literature.
Protocols differ between the studies behind these lines.

CC(C)[C@H]1C(=O)N[C@@H](CCCN=C(N)N)C(=O)NCC(=O)N[C@@H](CC(=O)O)C(=O)N[C@H](Cc2ccccc2)C(=O)N1C — Papp (Caco-2): ~0.1 ×10⁻⁶ cm/s
O=C(Nc1ccc2c(c1)B(O)OC2)c1cccc(OCc2ccccc2)c1 — Papp (PAMPA; 200 µM; 5 h; pH 7.4): 0.14 ×10⁻⁶ cm/s
COc1ccc(C[C@@H]2NC(=O)[C@@H](CC(C)C)NC(=O)CNC(=O)[C@H](CC(C)C)NC(=O)[C@@H](CC(C)C)NC(=O)[C@H]3CCCN3C2=O)cc1 — Papp (PAMPA; 10 µM; 7 h): 9.1 ×10⁻⁶ cm/s
COCCOCCOCCOCCOc1c(OC)cc2cc(C(=O)N3C[C@@H](CCl)c4c3cc(O)c3[nH]c(C(=O)OC)cc43)[nH]c2c1OC — Papp (PAMPA; 1 µM; 5 h; pH 7.4): 10 ×10⁻⁶ cm/s
Cc1nonc1Cn1nnc2c(N3CC[C@H](O)C3)nc(C(C)(C)C)nc21 — Papp (PAMPA): 2.2 ×10⁻⁶ cm/s
O=c1cc(-c2ccccc2)oc2c(O)c(O)ccc12 — Papp (PAMPA-BBB; 1 µM; 18 h): 6.32 ×10⁻⁶ cm/s
Cc1nc([C@@](C)(CC2CC2)NC(=O)c2cc(OCC(F)(F)F)c(C3CC3)cn2)no1 — Papp (PAMPA): 2.44 ×10⁻⁶ cm/s
CN1CCN(C(c2ccc(Cl)cc2)c2ccc(Cl)cc2)CC1 — Papp (PAMPA): 1020 ×10⁻⁶ cm/s
O=C(Nc1ccc2c(c1)B(O)OC2)c1ccc(OCc2ccc(Cl)cc2)cc1 — Papp (PAMPA; 200 µM; 5 h; pH 7.4): 4.4 ×10⁻⁶ cm/s
CC[C@H](C)[C@@H]1NC(=O)[C@H](CC(C)C)NC(=O)[C@@H](CC(C)C)NC(=O)[C@H]2CCCN2C(=O)[C@H](Cc2ccc(OC)cc2)NC(=O)[C@@H](CC(C)C)NC1=O — Papp (PAMPA; 10 µM; 7 h): 11.9 ×10⁻⁶ cm/s
Cn1c(=O)c2c(ncn2C)n(C)c1=O — Papp (PAMPA; 200 µM; 5 h; pH 7.4): 11.7 ×10⁻⁶ cm/s
CC[C@@H](C)[C@@H]1NC(=O)[C@@H](Cc2ccc(Cl)cc2)NC(=O)CN(C)C(=O)[C@H]([C@H](C)CC)NC(=O)[C@@H](Cc2ccc(Cl)cc2)NC(=O)CN(C)C1=O — Papp (PAMPA): 33 ×10⁻⁶ cm/s
O=C1[O][Pt]2([NH][C@@H]3CCCC[C@H]3[NH]2)[O]C1=O (relative stereo) — Papp (PAMPA; pH 6.8): 0.448 ×10⁻⁶ cm/s
CC[C@@H](C)[C@@H]1NC(=O)[C@@H](Cc2ccc(OC)cc2)NC(=O)CN(C)C(=O)[C@H]([C@H](C)CC)NC(=O)[C@@H](Cc2ccc(OC)cc2)NC(=O)CN(C)C1=O — Papp (PAMPA): 29 ×10⁻⁶ cm/s
N#Cc1ccc(COc2cccc(C(=O)Nc3ccc4c(c3)B(O)OC4)c2)cc1 — Papp (PAMPA; 200 µM; 5 h; pH 7.4): 0.076 ×10⁻⁶ cm/s
